Measurements: ChEMBL document CHEMBL5033992, “Discovery and Synthesis of a Pyrimidine-Based Aurora Kinase Inhibitor to Reduce Levels of MYC Oncoproteins” (J Med Chem, 2021)
One block for each molecule: values may come before it. The source made the active and inactive calls. The rule behind the calls is not given here.

Key:
SK-N-BE(2) [1] = test: Growth inhibition of human SKNBE2 cells assessed as reduction in cell viability after 24 hrs by PrestoBlue Cell Viability assay; conditions: SKNBE2, 24 h
NCI-H82 [2] = test: Growth inhibition of human NCI-H82 cells assessed as reduction in cell viability after 72 hrs by PrestoBlue Cell Viability assay; assay type: functional, cell-based; conditions: NCI-H82, 72 h
Procedure, shortened: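 Cells seeded at 5000–10,000 per well, grown 24 h in RPMI1640 with 10% FBS and antibiotics, then exposed to compound at 0–10 μM for 72 h. Viability read by PrestoBlue fluorescence. IC50 from triplicate eight-point titration.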

[3] = molecular target: T1, Aurora kinase A (Homo sapiens) (UniProt O14965); test: Inhibition of recombinant GST-tagged N-terminal truncated human Aurora A (123 to 401 residues) expressed in Sf9 insect cell using tetra-LRRASLG peptide as substrate at 100 nM incubated for 120 mins by Kinase-Glo plus luminescent kinase assay relative to control
T1 sequence (whole entry): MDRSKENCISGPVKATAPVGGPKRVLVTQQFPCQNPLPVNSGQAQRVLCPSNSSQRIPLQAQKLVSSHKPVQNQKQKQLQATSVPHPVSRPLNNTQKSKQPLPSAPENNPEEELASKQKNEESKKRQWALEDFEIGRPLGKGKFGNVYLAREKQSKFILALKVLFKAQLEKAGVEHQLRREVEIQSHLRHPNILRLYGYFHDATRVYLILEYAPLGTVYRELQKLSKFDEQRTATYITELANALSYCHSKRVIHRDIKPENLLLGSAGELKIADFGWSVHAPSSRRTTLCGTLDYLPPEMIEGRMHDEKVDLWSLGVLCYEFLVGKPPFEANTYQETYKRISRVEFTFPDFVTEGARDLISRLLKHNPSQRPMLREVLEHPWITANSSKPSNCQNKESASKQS

[4] = Effect on MYCN protein expression level in human SKNBE2 cells assessed as fold change at 1 uM incubated for 24 hrs by Western blot analysis relative to control; assay type: functional, SK-N-BE(2)
Procedure, shortened: (§1)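 Cells treated with compound at various concentrations for 24 h, then washed in PBS, lysed in Laemmli buffer and boiled 10 min. Lysates run on SDS-PAGE, transferred to PVDF and probed with antibodies, then AP- or HRP-conjugated secondaries with chemiluminescent detection. Loading control β-actin. NCI-H82 grown in RPMI1640 and SK-N-BE(2) in MEM, each with 10% FBS. Relative levels quantified from triplicate experiments.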

[5] = Effect on cMYC protein expression level in human NCI-H82 cells assessed as fold change at 1 uM incubated for 24 hrs by Western blot analysis relative to control; assay type: functional
Procedure, shortened: as §1

[6] = Tmax in ICR mouse at 10 mg/kg, po measured up to 24 hrs by LC-MS/MS analysis; assay type: ADME, organism-based; conditions: in vivo
[7] = AUC (0 to inf) in ICR mouse at 10 mg/kg, po measured up to 24 hrs by LC-MS/MS analysis; assay type: ADME, organism-based; parameters: route oral, dose 10 mg/kg, time <=24; conditions: in vivo
[8] = Cmax in ICR mouse at 10 mg/kg, po measured up to 24 hrs by LC-MS/MS analysis; assay type: ADME, organism-based; parameters: route oral, dose 10 mg/kg, time <=24; conditions: in vivo
[9] = Half life in ICR mouse at 10 mg/kg, po measured up to 24 hrs by LC-MS/MS analysis; assay type: ADME, organism-based; conditions: in vivo
NCI-H82 [10] = test: Induction of cell cycle arrest in human NCI-H82 cells at 1 uM after 24 hrs by Propidium iodide staining based flow cytometric analysis; assay type: functional
[11] = Oral bioavailability in ICR mouse at 10 mg/kg measured up to 24 hrs by LC-MS/MS analysis; assay type: ADME, organism-based; conditions: in vivo
[12] = Volume of distribution at steady state in ICR mouse at 2 mg/kg, iv measured up to 24 hrs by LC-MS/MS analysis; assay type: ADME, organism-based; conditions: in vivo, read-out: Vdss
[13] = AUC (0 to inf) in ICR mouse at 2 mg/kg, iv measured up to 24 hrs by LC-MS/MS analysis; assay type: ADME, organism-based; parameters: route intravenous, dose 2 mg/kg, time <=24; conditions: in vivo; for AUC(0-inf): ICR
[14] = Clearance in ICR mouse at 2 mg/kg, iv measured up to 24 hrs by LC-MS/MS analysis; assay type: ADME, organism-based; conditions: in vivo
[15] = Half life in ICR mouse at 2 mg/kg, iv measured up to 24 hrs by LC-MS/MS analysis; assay type: ADME, organism-based; conditions: in vivo
[16] = Toxicity in athymic nu/nu nude mouse xenografted with NCI-H446 cells assessed as reduction in body weight at 50 to 100 mg/kg, po administered at 5 on-2-off for 2 to 4 weeks relative to control; assay type: organism-based; parameters: scale not given: the % may be the effect or the level left; conditions: in vivo, dose lower 50 mg/kg, time lower 2 weeks, dose upper 100 mg/kg, time upper 4 weeks
Procedure, shortened: (§2)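 Male athymic nu/nu mice, 6 weeks old, inoculated subcutaneously with 1 × 10⁶ NCI-H446 cells in saline with 50% Matrigel. Dosing IV or oral, vehicle 5% dimethylacetamide/95% PEG400, on a 5-on-2-off schedule for 2–4 weeks once tumors reached ≥200 mm³. Caliper volume = length × width²/2; tumors and body weight measured at least twice weekly. ANOVA with Student–Newman–Keuls, P < 0.05.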

NCI-H446 [17] = test: Anti-tumor activity against human NCI-H446 cells xenografted in athymic nu/nu nude mouse assessed as reduction in tumor volume at 50 to 100 mg/kg, po administered at 5 on-2-off for 2 to 4 weeks; assay type: functional, organism-based; conditions: dose 50-100 mg/kg, time 2-4 weeks
Procedure, shortened: as §2

[18] = Inhibition of Histone H3 phosphorylation in human NCI-H446 cells xenografted in assessed as reduction in phosphorylation at Ser 10 residue at 100 mg/kg, po measured upto 8 hrs by western blot analysis relative to control
SK-N-BE(2) [19] = test: Down regulation of Cyclin B1 expression in human SKNBE2 cells at 50 to 1000 nM after 24 hrs by Western blot analysis; assay type: functional, cell-based; conditions: dose 50-1000 nM
Procedure, shortened: as §1

NCI-H82 [20] = test: Down regulation of Cyclin B1 expression in human NCI-H82 cells at 50 to 1000 nM after 24 hrs by Western blot analysis; assay type: functional, cell-based; conditions: dose 50-1000 nM
Procedure, shortened: as §1

NCI-H82 [21] = test: Inhibition of Histone H3 phosphorylation in human NCI-H82 cells assessed as reduction in phosphorylation at Ser 10 residue at 50 to 1000 nM after 24 hrs by Western blot analysis; assay type: cell-based; conditions: dose 50-1000 nM
Procedure, shortened: as §1

[22] = molecular target: Aurora kinase B (Homo sapiens) (UniProt Q96GD4); test: Inhibition of Aurora B phosphorylation in human NCI-H82 cells assessed as reduction in phosphorylation at Thr 232 residue at 50 to 1000 nM after 24 hrs by Western blot analysis; assay type: cell-based; conditions: dose 50-1000 nM
Procedure, shortened: as §1

[23] = molecular target: Aurora kinase B (Homo sapiens) (UniProt Q96GD4); test: Inhibition of Aurora B phosphorylation in human SKNBE2 cells assessed as reduction in phosphorylation at Thr 232 residue at 50 to 1000 nM after 24 hrs by Western blot analysis; assay type: cell-based; conditions: dose 50-1000 nM
Procedure, shortened: as §1

NCI-H446 [24] = test: Induction of apoptosis in human NCI-H446 cells xenografted in athymic nu/nu nude mouse assessed as increase in cleaved PARP1 protein expression level at 100 mg/kg, po measured up to 24 hrs by Western blot analysis; conditions: time hrs <=24
SKNBE2 = test: Inhibition of Histone H3 phosphorylation in human SKNBE2cells assessed as reduction in phosphorylation at Ser 10 residue at 50 to 1000 nM after 24 hrs by Western blot analysis; conditions: dose 50-1000 nM
Procedure, shortened: as §1

Sequence of Aurora kinase B (Homo sapiens) (Q96GD4 whole entry): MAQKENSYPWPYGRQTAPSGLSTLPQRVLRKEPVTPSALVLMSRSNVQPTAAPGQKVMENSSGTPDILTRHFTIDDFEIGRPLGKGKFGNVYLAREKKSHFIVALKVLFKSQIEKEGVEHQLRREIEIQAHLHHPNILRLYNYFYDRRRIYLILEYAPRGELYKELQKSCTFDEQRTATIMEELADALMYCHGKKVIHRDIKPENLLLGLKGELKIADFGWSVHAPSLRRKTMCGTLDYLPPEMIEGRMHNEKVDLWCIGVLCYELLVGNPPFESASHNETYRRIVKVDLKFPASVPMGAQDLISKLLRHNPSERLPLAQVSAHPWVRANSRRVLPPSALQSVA

Compound: CCN1CCN(C(=O)Cc2ccc(Nc3ncc(F)c(Nc4ccc(C(=O)Nc5ccccc5Cl)cc4)n3)cc2)CC1
- IC50 (SK-N-BE(2) [1]): 1 nM
- IC50 (NCI-H82 [2]): 1 nM

Compound: Cc1cc(Nc2cc(N3CCN(C)CC3)nc(N[C@H]3CCN(C(=O)c4cccc(Cl)c4F)C3)n2)n[nH]1
- fold change (FC) [4]: 0.815
- fold change (FC) [5]: 0.843

Compound: Cc1cc(Nc2cc(N3CC(N(C)C)C3)nc(N[C@H]3CCN(C(=O)c4cccc(Cl)c4F)C3)n2)n[nH]1
- fold change (FC) [4]: 0.754
- fold change (FC) [5]: 1.084

Compound: CCN(CCCOc1ccc2c(Nc3cc(CC(=O)Nc4cccc(F)c4)[nH]n3)ncnc2c1)CCOP(=O)(O)O [BARASERTIB]
- IC50 (SK-N-BE(2) [1]): 1 nM
- IC50 (NCI-H82 [2]): 1 nM
- Activity (NCI-H82 [10]): Active

Compound: CCN1CCN(c2cc(Nc3cc(C)nn3C(=O)OC(C)(C)C)nc(N[C@H]3CCN(C(=O)c4ccc(Cl)cc4F)C3)n2)CC1
- Tmax [6]: 0.5 h
- AUC(0-inf) [7]: 1130 ng·h/mL
- Cmax [8]: 690 ng/mL
- bioavailability [11]: 28.9%
- half-life [9]: 3.3 h
- Vd [12]: 4.9 L/kg
- AUC(0-inf) [13]: 780 ng·h/mL
- clearance [14]: 38 mL/min/kg
- half-life [15]: 5 h

Compound: CCOC(=O)n1nc(C)cc1Nc1cc(N2CCN(CC)CC2)nc(N[C@H]2CCN(C(=O)c3ccc(Cl)cc3F)C2)n1
- Tmax [6]: 0.3 h
- AUC(0-inf) [7]: 4050 ng·h/mL
- Cmax [8]: 1090 ng/mL
- bioavailability [11]: 54.5%
- half-life [9]: 2.7 h
- Activity [16]: < 5%
- Vd [12]: 2.8 L/kg
- AUC(0-inf) [13]: 1480 ng·h/mL
- Activity (NCI-H446 [17]): Dose-Dependent Effect
- clearance [14]: 20 mL/min/kg
- half-life [15]: 5.8 h

Compound: CCN1CCN(c2cc(Nc3cc(C)[nH]n3)nc(N[C@H]3CCN(C(=O)c4cccc(Cl)c4F)C3)n2)CC1
- fold change (FC) [4]: 0.741

Compound: Cc1cc(Nc2cc(N(C)CCN(C)C)nc(N[C@H]3CCN(C(=O)c4cccc(Cl)c4F)C3)n2)n[nH]1
- fold change (FC) [4]: 0.805
- fold change (FC) [5]: 0.911

Compound: COc1cc(Nc2ncc3c(n2)-c2ccc(Cl)cc2C(c2c(F)cccc2OC)=NC3)ccc1C(=O)O [ALISERTIB]
- inhibition in vivo at 100 mg/kg [18]: > 90%
- Activity (SK-N-BE(2) [19]): Active
- Activity (NCI-H82 [20]): Active
- inhibition (NCI-H82 [21]): Active
- inhibition [22]: Dose-Dependent Effect
- inhibition [23]: Dose-Dependent Effect
- Activity (NCI-H446 [24]): Active
- inhibition (SKNBE2): Active

Compound: CCN1CCN(c2cc(Nc3cc(C)[nH]n3)nc(N[C@H]3CCN(C(=O)c4ccccc4)C3)n2)CC1
- fold change (FC) [4]: 0.919
- fold change (FC) [5]: 0.93

Compound: Cc1cc(Nc2cc(N3CC[C@H](N(C)C)C3)nc(N[C@H]3CCN(C(=O)c4cccc(Cl)c4F)C3)n2)n[nH]1
- fold change (FC) [4]: 0.809
- fold change (FC) [5]: 0.996

Further lines, results first:

- inhibition [3]: < 50%
Compound: CCN1CCN(c2cc(Nc3cc(C)[nH]n3)nc(N[C@H]3CCN(C(=O)c4ccc(Cl)nc4F)C3)n2)CC1

- Tmax [6]: 0.4 h
- AUC(0-inf) [7]: 961 ng·h/mL
- Cmax [8]: 274 ng/mL
- half-life [9]: 2.3 h
Compound: CCOC(=O)n1nc(Nc2cc(N3CCN(CC)CC3)nc(N[C@H]3CCN(C(=O)c4ccc(Cl)cc4F)C3)n2)cc1C

- inhibition [3]: < 50%
Compound: CCN1CCN(c2cc(Nc3cc(C)[nH]n3)nc(N[C@H]3CCN(C(=O)c4cc(F)c(Cl)c(F)c4)C3)n2)CC1

- Tmax [6]: 1.4 h
- AUC(0-inf) [7]: 157 ng·h/mL
- Cmax [8]: 36.1 ng/mL
- bioavailability [11]: 7.8%
- half-life [9]: 2.2 h
- Vd [12]: 18.8 L/kg
- AUC(0-inf) [13]: 401 ng·h/mL
- clearance [14]: 73.3 mL/min/kg
- half-life [15]: 5.5 h
Compound: CCN1CCN(c2cc(Nc3cc(C)nn3C(=O)C(C)(C)C)nc(N[C@H]3CCN(C(=O)c4ccc(Cl)cc4F)C3)n2)CC1

- inhibition [3]: < 50%
Compound: CCN1CCN(c2cc(Nc3cc(C)[nH]n3)nc(N[C@H]3CCN(C(=O)c4ccc(C(F)(F)F)cc4F)C3)n2)CC1

- inhibition [3]: < 50%
Compound: CCN1CCN(c2cc(Nc3cc(C)[nH]n3)nc(N[C@H]3CCN(C(=O)c4cc(F)c(F)cc4F)C3)n2)CC1

- Tmax [6]: 0.4 h
- AUC(0-inf) [7]: 243 ng·h/mL
- Cmax [8]: 114 ng/mL
- half-life [9]: 1.9 h
- Vd [12]: 0.9 L/kg
- AUC ([13]; 24 h): 351 ng·h/mL
- half-life [15]: 1 h
Compound: CCC(=O)n1nc(Nc2cc(N3CCN(CC)CC3)nc(N[C@H]3CCN(C(=O)c4ccc(Cl)cc4F)C3)n2)cc1C

- inhibition [3]: < 50%
Compound: CCN1CCN(c2cc(Nc3cc(C)[nH]n3)nc(N[C@H]3CCN(S(=O)(=O)c4ccc(Cl)cc4F)C3)n2)CC1
